Results: ChEMBL document CHEMBL1132437, “Synthesis and antimicrobial activity of 4H-4-oxoquinolizine derivatives: consequences of structural modification at the C-8 position” (1999)
≈ marks a conversion by molar mass, not a printed value.

How the values were obtained:
Assay type in all cases: functional
[1] = system: Staphylococcus aureus; assay: In vitro antibacterial activity against gram-positive Staphylococcus aureus 1775; details: Staphylococcus aureus; read-out: MIC
Summary of the method: (§1)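 Agar dilution MIC determination following the National Committee for Clinical Laboratory Standards recommendations.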

[2] = system: Escherichia coli; assay: In vitro antibacterial activity against gram negative Escherichia coli KNK 437; details: Escherichia coli; read-out: MIC; summary of the method: as §1
[3] = system: Enterococcus faecium; assay: In vitro antibacterial activity against gram-positive Enterococcus faecium ATCC 8043; details: Enterococcus faecium, ATCC 8043; read-out: MIC; summary of the method: as §1
[4] = system: Burkholderia cepacia; assay: In vitro antibacterial activity against gram negative Pseudomonas cepacia 2961; details: Burkholderia cepacia; read-out: MIC; summary of the method: as §1
[5] = system: Streptococcus pyogenes; assay: In vitro antibacterial activity against gram positive Streptococcus pyogenes 930; details: Streptococcus pyogenes; read-out: MIC; summary of the method: as §1
[6] = system: Escherichia coli; assay: In vivo efficacy against Escherichia coli JUHL in mouse protection test after subcutaneous administration; details: Escherichia coli, sc; read-out: ED50
Summary of the method: (§2)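 Mouse protection model: mice infected intravenously with 100-fold LD50 of the organism. Compound given by subcutaneous injection or oral gavage at 1 and 5 h after infection, over a dose range. Deaths tracked for 7 days post-inoculation. ED50 is the dose giving 50% survival of treated mice over the trial.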

[7] = system: Pseudomonas aeruginosa; assay: In vitro antibacterial activity against gram negative P. aeruginosa DPHP 5263; details: Pseudomonas aeruginosa, DPHP 5263; read-out: MIC; summary of the method: as §1
[8] = system: Staphylococcus aureus; assay: In vitro antibacterial activity against gram-positive Staphylococcus aureus NCTC 10649M; details: Staphylococcus aureus, NCTC 10649; read-out: MIC; summary of the method: as §1
[9] = system: Staphylococcus aureus; assay: In vivo efficacy against Staphylococcus aureus NCTC 10649M in mouse; summary of the method: as §2
[10] = system: Pseudomonas aeruginosa; assay: In vitro antibacterial activity against Gram-negative Pseudomonas aeruginosa 5007; details: Pseudomonas aeruginosa; read-out: MIC; summary of the method: as §1
[11] = system: Mus musculus; assay: IIn vivo efficacy against Escherichia coli JUHL in mouse protection test after administration by oral gavage; summary of the method: as §2
[12] = system: Streptococcus pneumoniae; assay: In vivo efficacy against Streptococcus pneumoniae ATCC 6303 in mouse protection test after s.c. administration.; details: Streptococcus pneumoniae, sc; read-out: ED50; summary of the method: as §2
[13] = system: Mus musculus; assay: (§3) In vivo efficacy against Pseudomonas aeruginosa 5007 in mouse protection test after subcutaneous administration; details: sc; summary of the method: as §2
[14] = system: Mus musculus; assay: In vivo efficacy against Streptococcus pneumoniae ATCC 6303 in mouse protection test after administration by oral gavage; summary of the method: as §2
[15] = system: Pseudomonas aeruginosa; assay: as §3; details: Pseudomonas aeruginosa, sc; read-out: ED50; summary of the method: as §2
[16] = system: Escherichia coli; assay: In vivo efficacy against Escherichia coli JUHL in mouse protection test after p.o. administration.; details: Escherichia coli, po; read-out: ED50; summary of the method: as §2
[17] = system: Staphylococcus aureus; assay: In vivo efficacy against Staphylococcus aureus NCTC 10649M in mouse protection test after p.o. administration.; details: Staphylococcus aureus, po; read-out: ED50; summary of the method: as §2
[18] = system: Mus musculus; assay: In vivo efficacy against Pseudomonas aeruginosa 5007 in mouse protection test after administration by oral gavage.; summary of the method: as §2
[19] = system: Mus musculus; assay: InIn vivo efficacy against Escherichia coli JUHL in mouse protection test after administration by oral gavage; summary of the method: as §2
[20] = system: Mus musculus; assay: In vivo efficacy against Escherichia coli JUHL in mouse protection test after administration by oral gavage.; summary of the method: as §2
[21] = system: Mus musculus; assay: (§4) In vivo efficacy against Pseudomonas aeruginosa 5007 in mouse protection test after administration by oral gavage; summary of the method: as §2
[22] = system: Mus musculus; assay: In vivo efficacy against Streptococcus pneumoniae ATCC 6303 in mouse protection test after administration by oral gavage.; summary of the method: as §2
[23] = system: Streptococcus pyogenes; assay: In vitro antibacterial activity against Streptococcus pyogenes 930 an erythromycin-resistant
Summary of the method: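 MIC by agar dilution following National Committee for Clinical Laboratory Standards recommendations. P. cepacia 2961 is a ciprofloxacin-resistant strain; S. pyogenes 930 is erythromycin-resistant.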

[24] = system: Mus musculus; assay: n vivo efficacy against Streptococcus pneumoniae ATCC 6303 in mouse protection test after administration by oral gavage; summary of the method: as §2
[25] = system: Pseudomonas aeruginosa; assay: as §4; details: Pseudomonas aeruginosa, po; read-out: ED50; summary of the method: as §2
[26] = Staphylococcus aureus, read-out: ED50

| MIC [1] [µg/mL] | MIC [2] [µg/mL] | MIC [3] [µg/mL] | MIC [4] [µg/mL] | MIC [5] [µg/mL] | MIC [7] [µg/mL] | MIC [8] [µg/mL] | MIC [10] [µg/mL] | SMILES | ED50 [6] [mg/kg] | ED50 [9, 26] [mg/kg] | ED50 [12] [mg/kg] | ED50 [15] [mg/kg] | ED50 [16] [mg/kg] | ED50 [17] [mg/kg] | also measured |
| --- | --- | --- | --- | --- | --- | --- | --- | --- | --- | --- | --- | --- | --- | --- | --- |
| 0.78 (≈ 2.01 µM) | 0.78 (≈ 2.01 µM) | 0.1 (≈ 0.258 µM) | 6.2 (≈ 16 µM) | 0.1 (≈ 0.258 µM) | 100 (≈ 258 µM) | 0.002 (≈ 0.00516 µM) | 1.56 (≈ 4.03 µM) | Cc1c(N2C[C@@H]3OCCN[C@@H]3C2)c(F)cn2c(=O)c(C(=O)O)cc(C3CC3)c12 | > 5 | 2.7 | – | – | – | – | ED50 [9]: 4.8 mg/kg; ED50 [11]: > 20 mg/kg |
| 0.39 (≈ 0.976 µM) | 0.05 (≈ 0.125 µM) | 0.1 (≈ 0.25 µM) | 0.78 (≈ 1.95 µM) | 0.02 (≈ 0.0501 µM) | 3.1 (≈ 7.76 µM) | 0.01 (≈ 0.025 µM) | 0.2 (≈ 0.501 µM) | Cc1c(N2CCC[C@H](NC3CC3)C2)c(F)cn2c(=O)c(C(=O)O)cc(C3CC3)c12 | > 5 | 0.8 | 4.3 | – | – | – | ED50 [13]: > 32 mg/kg |
| – | – | – | – | – | – | – | – | Cc1c(N2CC[C@@H](C)[C@H](N)C2)c(F)cn2c(=O)c(C(=O)O)cc(C3CC3)c12 | 0.6 | 1 | 2.1 | 24.5 | 3 | 4.3 | ED50 [14]: 1 mg/kg; ED50 [18]: > 50 mg/kg |
| 0.39 (≈ 1.04 µM) | 0.39 (≈ 1.04 µM) | 0.05 (≈ 0.134 µM) | 3.1 (≈ 8.3 µM) | 0.02 (≈ 0.0536 µM) | – | 0.01 (≈ 0.0268 µM) | 0.39 (≈ 1.04 µM) | Cc1c(N2CC[C@H](C)[C@@H](N)C2)c(F)cn2c(=O)c(C(=O)O)cc(C3CC3)c12 | 1.7 | 0.5 | – | – | – | 1.9 | ED50 [19]: 2.3 mg/kg |
| 1.56 (≈ 4.18 µM) | 0.2 (≈ 0.536 µM) | 0.1 (≈ 0.268 µM) | 3.1 (≈ 8.3 µM) | 0.1 (≈ 0.268 µM) | 6.2 (≈ 16.6 µM) | 0.05 (≈ 0.134 µM) | 0.39 (≈ 1.04 µM) | CCN[C@H]1CCN(c2c(F)cn3c(=O)c(C(=O)O)cc(C4CC4)c3c2C)C1 | 0.6 | 1 | 2.9 | > 8 | – | 7.7 | ED50 [20]: 3 mg/kg; ED50 [21]: > 50 mg/kg; ED50 [22]: 7.9 mg/kg |
| 1.56 (≈ 4.03 µM) | 0.2 (≈ 0.516 µM) | 0.39 (≈ 1.01 µM) | 3.1 (≈ 8 µM) | 0.2 (≈ 0.516 µM) | 12.5 (≈ 32.3 µM) | 0.1 (≈ 0.258 µM) | 1.56 (≈ 4.03 µM) | CCCN[C@H]1CCN(c2c(F)cn3c(=O)c(C(=O)O)cc(C4CC4)c3c2C)C1 | 1.1 | 4.3 | – | > 8 | > 10 | 25.4 | ED50 [21]: > 50 mg/kg |
| 0.39 (≈ 0.996 µM) | 0.2 (≈ 0.511 µM) | 0.1 (≈ 0.255 µM) | 3.1 (≈ 7.92 µM) | 0.1 (≈ 0.255 µM) | 12.5 (≈ 31.9 µM) | 0.01 (≈ 0.0255 µM) | 0.78 (≈ 1.99 µM) | Cc1c(N2CC[C@H](NCCF)C2)c(F)cn2c(=O)c(C(=O)O)cc(C3CC3)c12 | 4.9 | 1.1 | – | > 32 | 17.2 | 7.5 | ED50 [24]: 9.9 mg/kg; ED50 [25]: > 50 mg/kg |

| SMILES | MIC [1] [µg/mL] | MIC [2] [µg/mL] | MIC [3] [µg/mL] | MIC [4] [µg/mL] | MIC [5] [µg/mL] | MIC [7] [µg/mL] | MIC [8] [µg/mL] | MIC [10] [µg/mL] | ED50 [6] [mg/kg] | ED50 [9, 26] [mg/kg] | ED50 [12] [mg/kg] | ED50 [15] [mg/kg] | ED50 [16] [mg/kg] | ED50 [17] [mg/kg] | also measured |
| --- | --- | --- | --- | --- | --- | --- | --- | --- | --- | --- | --- | --- | --- | --- | --- |
| Cc1c(N2C[C@@H](C)[C@H](N)C2)c(F)cn2c(=O)c(C(=O)O)cc(C3CC3)c12 | 0.78 (≈ 2.17 µM) | 0.05 (≈ 0.139 µM) | 0.05 (≈ 0.139 µM) | 0.78 (≈ 2.17 µM) | – | 1.56 (≈ 4.34 µM) | 0.02 (≈ 0.0556 µM) | 0.2 (≈ 0.556 µM) | – | – | – | – | – | – | MIC [23]: 0.05 µg/mL (≈ 0.139 µM) |
